How the values were obtained:
[1] = Drug metabolism in human MCF7 cells assessed as reduction in elevation of C26-ceramide metabolite formation at 10 uM after 1 hr by UHPLC-MS/MS analysis; format: ADME, cell-based; conditions: mcf7, 1 h
In short: (§1)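 After 1h of exposure to 10uM of each isomer, MCF7 pellets were extracted. Endogenous Cn-Cer and Cn-dhCer species were quantified by UHPLC-MS/MS as pmol/nmol lipid phosphate. Results are triplicate means ± st dev versus control.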

[2] = Drug metabolism in human MCF7 cells assessed as increase in C14-ceramide metabolite formation at 10 uM after 1 hr by UHPLC-MS/MS analysis; format: ADME, cell-based; conditions: mcf7, 1 h; in short: as §1
MCF7 [3] = experiment: Antiproliferative activity against human MCF7 cells assessed as growth inhibition after 24 hrs by MTT assay; format: functional, cell-based; conditions: MCF7, 24 h
In short: (§2)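 MCF7 (RPMI 1640 with 10% FBS, 2mM L-glutamine, 37°C, 5% CO2) harvested in exponential growth, then exposed to each B13 stereoisomer for the stated time. Viable cells were quantified by MTT and expressed as % of untreated control (means ± st dev, 5 replicates). IC50 values were derived per time point.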

[4] = Drug uptake in human MCF7 cells at 1 to 10 uM after 1 hr by HPLC-MS/MS analysis; format: ADME, cell-based; conditions: mcf7, 1 h, dose 1-10 µM
In short: (§3)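 MCF7 cells received 1, 5 or 10uM of each isomer for 1h or 24h as stated. Intracellular isomer levels were quantified by UHPLC-MS/MS of lipid extracts from cell pellets. Data are means ± st dev of triplicates.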

[5] = Drug uptake in human MCF7 cells at 1 to 10 uM after 24 hrs by HPLC-MS/MS analysis; format: ADME, cell-based; conditions: mcf7, 24 h, dose 1-10 µM; in short: as §3
MCF7 [6] = experiment: Antiproliferative activity against human MCF7 cells assessed as growth inhibition after 48 hrs by MTT assay; format: functional, cell-based; conditions: MCF7, 48 h
MCF7 [7] = experiment: Antiproliferative activity against human MCF7 cells assessed as growth inhibition after 72 hrs by MTT assay; format: functional, cell-based; conditions: MCF7, 72 h; in short: as §2
[8] = Drug metabolism in human MCF7 cells assessed as increase in C16-ceramide metabolite formation at 10 uM after 1 hr by UHPLC-MS/MS analysis; format: ADME, cell-based; conditions: mcf7, 1 h; in short: as §1
[9] = Drug metabolism in human MCF7 cells assessed as ceramidase-mediated C16 metabolite formation at 1 to 10 uM after 24 hrs by UHPLC-MS/MS analysis; format: ADME, cell-based; conditions: mcf7, 24 h, dose 1-10 µM
[10] = Drug metabolism in human MCF7 cells assessed as ceramidase mediated C24:1 metabolite formation after 24 hrs by UHPLC-MS/MS analysis; format: ADME, cell-based; conditions: mcf7, 24 h
In short: (§4)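 Cells were treated with 10uM of each isomer for 24h, then pellets were collected and lipids extracted. C16 and C24:1 analogs were quantified by UHPLC-MS/MS as pmol/nmol lipid phosphate, referenced against standards. Values are means ± st dev of triplicates from 3 separate experiments.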

[11] = Drug metabolism in human MCF7 cells assessed as ceramidase mediated C16 metabolite formation after 24 hrs by UHPLC-MS/MS analysis; format: ADME, cell-based; conditions: mcf7, 24 h; in short: as §4
[12] = Drug metabolism in human MCF7 cells assessed as reduction in endogenous sphingosine level at 1 to 10 uM after 24 hrs by UHPLC-MS/MS analysis; format: ADME, cell-based; conditions: mcf7, 24 h, dose 1-10 µM
In short: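 Isomers were applied at 1, 5 and 10uM for 24h. Endogenous Sph was measured in extracted pellet lipids by UHPLC-MS/MS (pmol/nmol lipid phosphate); the Cer/Sph ratio was also calculated. Values are triplicate means ± st dev versus control.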

[13] = Drug metabolism in human MCF7 cells assessed as increase in C26-dihydroceramide elevation at 10 uM after 1 hr by UHPLC-MS/MS analysis; format: ADME, cell-based; conditions: mcf7, 1 h; in short: as §1
[14] = Drugmetabolism in human MCF7 cells assessed as formation of phosphorylated free sphingoid base at 1 to 10 uM after 24 hrs by UHPLC-MS/MS analysis; format: ADME, cell-based; conditions: mcf7, 24 h, dose 1-10 µM
[15] = Drug metabolism in human MCF7 cells assessed as increase in C24-dihydroceramide elevation at 10 uM after 1 hr by UHPLC-MS/MS analysis; format: ADME, cell-based; conditions: mcf7, 1 h; in short: as §1
[16] = Drug metabolism in human MCF7 cells assessed as increase in C24:1-dihydroceramide elevation at 10 uM after 1 hr by UHPLC-MS/MS analysis; format: ADME, cell-based; conditions: mcf7, 1 h; in short: as §1
[17] = Drug metabolism in human MCF7 cells assessed as increase in C26:1-dihydroceramide elevation at 10 uM after 1 hr by UHPLC-MS/MS analysis; format: ADME, cell-based; conditions: mcf7, 1 h; in short: as §1
[18] = Drug metabolism in human MCF7 cells assessed as elevation of =<C18-ceramide metabolite at 10 uM after 24 hr by UHPLC-MS/MS analysis; format: ADME, cell-based; conditions: mcf7, 24 h
In short: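 Each isomer was given at 10uM to MCF7 cells for 24h. Lipid extracts of the cell pellets were profiled by UHPLC-MS/MS for Cn-Cer species, normalized to lipid phosphate (pmol/nmol). Data are means ± st dev of triplicates, compared with vehicle control (p<0.05).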

Row | Drug metabolism [1] | Drug metabolism [2] | IC50 (MCF7 [3]) [µM] | Drug uptake [4] | Drug uptake [5] | IC50 (MCF7 [6]) [µM] | IC50 (MCF7 [7]) [µM] | Drug metabolism [8] | Drug metabolism [9] | Drug metabolism [10] | Drug metabolism [11] | Drug metabolism [12] | Drug metabolism [13] | Drug metabolism [14] | Drug metabolism [15] | Drug metabolism [16] | Drug metabolism [17] | Drug metabolism [18] | SMILES
1 | Metabolite_Detected | Metabolite_Detected | 42.3 | Active | Active | 35.6 | 37 | Metabolite_Detected | Metabolite_Detected | Metabolite_Detected | Metabolite_Detected | Metabolite_Detected | – | – | – | – | – | – | CCCCCCCCCCCCCC(=O)N[C@H](CO)[C@H](O)c1ccc([N+](=O)[O-])cc1
2 | – | – | 54.1 | Active | Active | 43.6 | 46.6 | – | Metabolite_Detected | Metabolite_Detected | Metabolite_Detected | Metabolite_Detected | – | – | – | – | – | – | CCCCCCCCCCCCCC(=O)N[C@@H](CO)[C@@H](O)c1ccc([N+](=O)[O-])cc1
3 | – | – | 18 | Active | Active | 13.1 | 13.5 | – | Metabolite_Detected | Metabolite_Detected | Metabolite_Detected | Metabolite_Detected | – | – | – | – | – | – | CCCCCCCCCCCCCC(=O)N[C@H](CO)[C@@H](O)c1ccc([N+](=O)[O-])cc1
4 | – | – | 10.2 | Active | Not Active | 8.08 | 9.39 | – | Metabolite_Detected | Metabolite_Detected | Metabolite_Detected | – | Metabolite_Detected | Metabolite_Detected | Metabolite_Detected | Metabolite_Detected | Metabolite_Detected | Metabolite_Detected | CCCCCCCCCCCCCC(=O)N[C@@H](CO)[C@H](O)c1ccc([N+](=O)[O-])cc1
